# Square brackets hold non-standard residues; d marks the D form. Peptide text beside a SMILES is read from it. pY = N[C@@H](Cc1ccc(OP(=O)(O)O)cc1)C(=O)O
# Experiments:
# [1] = molecular target: T1, SHP2 C-SH2 (SHP2 106–220) (Homo sapiens, UniProt Q06124); assay: Isothermal titration calorimetry, peptide titrated onto C-SH2; assay type: binding
# T1 sequence (Q06124 106-220): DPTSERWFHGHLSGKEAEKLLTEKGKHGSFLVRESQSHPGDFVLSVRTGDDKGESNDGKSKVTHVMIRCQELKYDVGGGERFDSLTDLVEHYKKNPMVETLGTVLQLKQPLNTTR
# SHP2 N-SH2 = molecular target: T2, SHP2 N-SH2 (Homo sapiens, UniProt Q06124); assay: NMR 1H,15N-HSQC titration of N-SH2; assay type: binding; details: 1H,15N-HSQC with increasing peptide; protein 200 μM, 298 K
# T2 sequence (Q06124 1-105): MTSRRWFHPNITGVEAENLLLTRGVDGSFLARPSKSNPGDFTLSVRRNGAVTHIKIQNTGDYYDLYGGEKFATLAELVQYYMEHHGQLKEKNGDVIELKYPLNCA
# SHP2 C-SH2 = assay: NMR 1H,15N-HSQC titration of C-SH2; assay type: binding, Human; details: 1H,15N-HSQC with increasing peptide; protein 200 μM, 298 K
# In short: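 Uniformly 15N-labelled SHP2 C-SH2 is expressed in Tuner (DE3) E. coli in minimal medium with 15NH4Cl. Protein at 200 µM is titrated with increasing stoichiometric ratios of N-acetylated, C-amidated phosphopeptide. CSPs combine 1H and 0.15-weighted 15N shift differences.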
binding to C-SH2 by NMR spectra (SHP2 C-SH2),Compound,Kd [1] [µM],binding to N-SH2 by NMR spectra (SHP2 N-SH2)
–,CC[C@H](C)[C@H](NC(=O)[C@H](CC(N)=O)NC(=O)[C@@H](NC(=O)[C@H](Cc1ccc(OP(=O)(O)O)cc1)NC(=O)[C@H](CCC(=O)O)NC(=O)[C@H](Cc1c[nH]cn1)NC(=O)CNC(=O)[C@H](CCCCN)NC(=O)[C@H](CCCNC(=N)N)NC(=O)[C@H](CCCCN)NC(C)=O)[C@@H](C)O)C(=O)N[C@@H](CCCCN)C(=O)N[C@@H](Cc1ccc(O)cc1)C(=O)N[C@@H](CO)C(N)=O [SHP2-pY542] (Ac-KRKGHE[pY]TNIKYS-NH2),28,neither SHP2-pY542 nor SHP2-pY580 bind significantly
no binding,EDSARVpYENVGLE [SHP2-pY580],–,neither SHP2-pY542 nor SHP2-pY580 bind significantly

# Source: PMC8113834 (Computational and Structural Biotechnology Journal, 2021)
